Laboratory results as given in ChEMBL document CHEMBL1208737, “Synthesis and in vitro evaluation of N-alkyl-3-hydroxy-3-(2-imino-3-methyl-5-oxoimidazolidin-4-yl)indolin-2-one analogs as potential anticancer agents” (2010).

Experiments:
Type in all cases: functional
HL-60(TB) = assay: Growth inhibition of human HL-60(TB) cells by sulforhodamine B assay
Outline: (§1)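 Five-dose response testing across a 57-line human tumour panel (leukemia, non-small cell lung, colon, CNS, melanoma, ovarian, renal, prostate, breast), done after a single-dose primary screen run per the NCI method. Effect plotted against log10 molar drug concentration for each cell line. GI50 is the concentration giving a 50% reduction in net protein increase versus control cells.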

NCI-H23 = assay: Growth inhibition of human NCI-H23 cells by sulforhodamine B assay; outline: as §1
HCT-15 = assay: Growth inhibition of human HCT15 cells by sulforhodamine B assay; outline: as §1
KM12 = assay: Growth inhibition of human KM12 cells by sulforhodamine B assay; conditions: for CC50: read-out: LC50 (the source's name); outline: as §1
Malme-3M = assay: Growth inhibition of human MALME-3M cells by sulforhodamine B assay; conditions: for CC50: read-out: LC50 (the source's name); outline: as §1
MDA-MB-435 = assay: Growth inhibition of human MDA-MB-435 cells by sulforhodamine B assay; conditions: for CC50: read-out: LC50 (the source's name); outline: as §1
SK-MEL-28 = assay: Growth inhibition of human SK-MEL-28 cells by sulforhodamine B assay; conditions: for CC50: read-out: LC50 (the source's name); outline: as §1
UACC-257 = assay: Growth inhibition of human UACC257 cells by sulforhodamine B assay
Outline: (§2)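 Part of a 57-line human tumour cell panel run at five doses. Growth effect was plotted against log10 molar drug concentration for each cell line. GI50 is the concentration giving a 50% reduction in net protein increase relative to untreated control cells, read from the dose-response curve.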

IGROV-1 = assay: Growth inhibition of human IGROV1 cells by sulforhodamine B assay; conditions: for CC50: read-out: LC50 (the source's name); outline: as §1
OVCAR-5 = assay: Growth inhibition of human OVCAR5 cells by sulforhodamine B assay; conditions: for CC50: read-out: LC50 (the source's name); outline: as §1
OVCAR-8 = assay: Growth inhibition of human OVCAR8 cells by sulforhodamine B assay; conditions: for CC50: read-out: LC50 (the source's name); outline: as §1
A498 = assay: Growth inhibition of human A498 cells by sulforhodamine B assay; conditions: for CC50: read-out: LC50 (the source's name); outline: as §1
TK-10 = assay: Growth inhibition of human TK10 cells by sulforhodamine B assay; conditions: for CC50: read-out: LC50 (the source's name); outline: as §2
UO-31 = assay: Growth inhibition of human UO31 cells by sulforhodamine B assay; conditions: for CC50: read-out: LC50 (the source's name); outline: as §2

Compound | GI50 (HL-60(TB)) | LC50 (HL-60(TB)) | GI50 (NCI-H23) | LC50 (NCI-H23) | GI50 (HCT-15) | LC50 (concentration killing 50% of starting cells) (HCT-15) | GI50 (KM12) | CC50 (KM12) | GI50 (Malme-3M) | CC50 (Malme-3M) | GI50 (MDA-MB-435) | CC50 (MDA-MB-435) | GI50 (SK-MEL-28) | CC50 (SK-MEL-28) | GI50 (UACC-257) | LC50 (UACC-257) | GI50 (IGROV-1) | CC50 (IGROV-1) | GI50 (OVCAR-5) | CC50 (OVCAR-5) | further results
COc1ccc(CN2C(=O)C(O)(C3C(=O)NC(=N)N3C)c3cc(Cl)ccc32)cc1 (stereo unspecified) | 3.22 µM | > 100 µM | 4.74 µM | > 100 µM | 12.6 µM | > 100 µM | 2.05 µM | 30 µM | 29.6 µM | > 100 µM | 6.12 µM | 93.1 µM | 50.3 µM | > 100 µM | 1.43 µM | 19.4 µM | 2.59 µM | > 100 µM | 34.9 µM | > 100 µM | GI50 (OVCAR-8): 1.35 µM; CC50 (OVCAR-8): 17.2 µM; GI50 (A498): 34.5 µM; CC50 (A498): > 100 µM; GI50 (TK-10): 4.11 µM; CC50 (TK-10): > 100 µM; GI50 (UO-31): 4.15 µM; CC50 (UO-31): > 100 µM
COc1ccc(CN2C(=O)C(O)(C3C(=O)NC(=N)N3C)c3ccccc32)cc1 (stereo unspecified) | 4.91 µM | > 100 µM | 13.9 µM | > 100 µM | 11.8 µM | > 100 µM | 2.87 µM | 80.4 µM | 27.4 µM | > 100 µM | 10.6 µM | > 100 µM | 36.9 µM | > 100 µM | 6.28 µM | > 100 µM | 3.26 µM | > 100 µM | 42.1 µM | > 100 µM | GI50 (OVCAR-8): 3.52 µM; CC50 (OVCAR-8): > 100 µM; GI50 (A498): > 100 µM; CC50 (A498): > 100 µM; GI50 (TK-10): > 100 µM; CC50 (TK-10): > 100 µM; GI50 (UO-31): 83.2 µM; CC50 (UO-31): > 100 µM
